Test results reported in ChEMBL document CHEMBL4321820, “Identification and Optimization of Mechanism-Based Fluoroallylamine Inhibitors of Lysyl Oxidase-like 2/3” (J Med Chem, 2019).
Active and inactive are the calls of the source. The rule behind the calls is not given here.

Columns and labels:
[1] = tested on: Mus musculus; assay: Antifibrotic activity in CCl4-induced BALB/c mouse model of liver fibrosis assessed as reduction in liver fibrosis area at 2 mg/ml, po administered every 2 day for 6 weeks by alpha-SMA staining based microscopy; format: functional, organism-based
In short: (§1)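 Female BALB/c mice given CCl4 i.p. (1 mL/kg of 25% CCl4 in olive oil) twice weekly for 6 weeks, killed 48 h after the last dose. The 2 mg/mL treatment was given in drinking water ad libitum, changed every second day, for 6 weeks (n=15). One liver lobe was formalin-fixed and stained for Picro Sirius Red or α-SMA. Slides were scanned at 20X. Fibrotic area is given as % of total liver area, mean ± SEM. One-way ANOVA with Dunnett's test vs CCl4 + vehicle.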

[2] = biological target: T1, Protein-lysine 6-oxidase (Bos taurus, UniProt P33072); assay: Inhibition of LOX in bovine aorta using putrescine as substrate preincubated with enzyme for 30 mins followed by substrate addition and measured every 2.5 mins for 30 mins by Amplex-Red oxidation assay; format: tissue-based; conditions: read-out: pIC50 (converted)
T1 sequence (P33072 whole entry): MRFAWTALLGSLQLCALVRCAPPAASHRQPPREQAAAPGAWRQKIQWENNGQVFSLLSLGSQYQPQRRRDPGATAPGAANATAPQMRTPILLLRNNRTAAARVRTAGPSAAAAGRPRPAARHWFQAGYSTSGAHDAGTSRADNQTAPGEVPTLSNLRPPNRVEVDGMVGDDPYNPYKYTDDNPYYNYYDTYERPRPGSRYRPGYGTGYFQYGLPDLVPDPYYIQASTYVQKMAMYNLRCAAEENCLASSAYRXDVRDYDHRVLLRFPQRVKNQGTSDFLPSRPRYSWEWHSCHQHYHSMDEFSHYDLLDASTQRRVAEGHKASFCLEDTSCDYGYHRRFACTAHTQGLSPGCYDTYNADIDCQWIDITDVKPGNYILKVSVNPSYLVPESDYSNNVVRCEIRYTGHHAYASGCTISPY
In short: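 LOX extracted from calf aorta after PBS washing with 4 M urea/50 mM borate pH 8.2, concentrated on 10 kDa filters into 1.2 M urea/borate with protease inhibitors. Preincubated 30 min at 37 °C with compound, then Amplex Red/HRP with 10 mM putrescine; fluorescence read every 2.5 min for 30 min.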

[3] = tested on: Mus musculus; assay: Antifibrotic activity in CCl4-induced BALB/c mouse model of liver fibrosis assessed as liver fibrosis area at 2 mg/ml, po administered every 2 day for 6 weeks by picro-sirius red staining based microscopy; format: functional, organism-based; in short: as §1
[4] = tested on: Mus musculus; assay: Increase in plasma AST level in CCl4-induced BALB/c mouse model of liver fibrosis at 2 mg/ml, po administered every 2 day for 6 weeks; format: ADME, organism-based; conditions: in vivo
In short: (§2)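 Female BALB/c mice given CCl4 i.p. (1 mL/kg of 25% CCl4 in olive oil) twice weekly for 6 weeks, killed 48 h after the last dose. The 2 mg/mL treatment was given in drinking water ad libitum, changed every second day, for 6 weeks (n=15). ALT and AST were measured in plasma.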

[5] = tested on: Mus musculus; assay: Increase in plasma ALT level in CCl4-induced BALB/c mouse model of liver fibrosis at 2 mg/ml, po administered every 2 day for 6 weeks; format: ADME, organism-based; conditions: in vivo; in short: as §2
[6] = biological target: T2, Lysyl oxidase homolog 2 (Homo sapiens) (UniProt Q9Y4K0); assay: Irreversible inhibition of recombinant human C-terminal His-tagged […] (1-774 residues) expressed in mouse myeloma cells assessed as maximal inhibition at 30XIC50 incubated for 60 mins followed by 100-fold dilution prior to addition of putrescine as substrate and measured after 30 mins by jump dilution assay based Amplex-Red oxidation assay relative to control
T2 sequence (whole entry): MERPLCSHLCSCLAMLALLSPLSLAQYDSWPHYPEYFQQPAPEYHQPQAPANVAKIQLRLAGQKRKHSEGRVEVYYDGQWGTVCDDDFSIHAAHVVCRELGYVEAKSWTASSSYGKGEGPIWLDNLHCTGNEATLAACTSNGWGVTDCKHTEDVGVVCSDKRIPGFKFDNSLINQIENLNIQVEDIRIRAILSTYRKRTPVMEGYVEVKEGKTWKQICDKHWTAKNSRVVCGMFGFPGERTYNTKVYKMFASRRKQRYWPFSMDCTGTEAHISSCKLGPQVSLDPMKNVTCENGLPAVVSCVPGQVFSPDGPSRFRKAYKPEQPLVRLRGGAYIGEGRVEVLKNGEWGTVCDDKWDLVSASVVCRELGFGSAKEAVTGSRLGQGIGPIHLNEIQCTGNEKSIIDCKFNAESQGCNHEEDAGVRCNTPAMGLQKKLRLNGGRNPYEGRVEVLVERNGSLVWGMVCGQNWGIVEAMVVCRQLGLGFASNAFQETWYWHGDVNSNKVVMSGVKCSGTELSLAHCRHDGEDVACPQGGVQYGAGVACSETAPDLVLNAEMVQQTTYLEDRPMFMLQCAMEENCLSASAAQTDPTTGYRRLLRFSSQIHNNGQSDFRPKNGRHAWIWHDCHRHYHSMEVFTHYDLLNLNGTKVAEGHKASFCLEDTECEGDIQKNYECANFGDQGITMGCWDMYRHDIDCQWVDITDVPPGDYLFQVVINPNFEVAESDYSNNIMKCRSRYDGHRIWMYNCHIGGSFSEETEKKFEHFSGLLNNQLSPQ
In short: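 LOXL2 soaked 60 min at 37 °C with inhibitor at 30× IC50. Diluted 50-fold in assay buffer (1.2 M urea, 50 mM borate, pH 8.2), then 1:2 with reaction mix of Amplex Red 120 µM, HRP 1.5 U/mL and putrescine. Read out 30 min after substrate addition (ex 565/em 590, 37 °C). Percent activity followed over time after dilution.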

[7] = biological target: T2, Lysyl oxidase homolog 2 (Homo sapiens); assay: Time-dependent inhibition of recombinant human C-terminal His-tagged […] (1-774 residues) expressed in mouse myeloma cells assessed as inactivation constant using putrescine as substrate by kitz-wilson plot analysis
In short: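 Recombinant human LOXL2 preincubated with inhibitor for varying times at 37 °C, then 5 mM putrescine added with 120 µM Amplex Red and 1.5 U/mL HRP. Buffer was 1.2 M urea, 50 mM sodium borate, pH 8.2. Fluorescence read every 2.5 min for 30 min. Apparent Ki and kinact derived by Kitz–Wilson analysis.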

[8] = Selectivity index, ratio of IC50 for recombinant human C-terminal His-tagged […] (1-774 residues) expressed in mouse myeloma cells to IC50 for LOX in bovine aorta
[9] = biological target: T2, Lysyl oxidase homolog 2 (Homo sapiens); assay: Inhibition of recombinant human C-terminal His-tagged […] (1-774 residues) expressed in mouse myeloma cells at 10XIC50 preincubated with bound enzyme for 30 mins followed by drug wash-out and later incubated with putrescine substrate and measured after 30 mins by Amplex-Red oxidation assay; format: cell-based
[10] = species on record: Homo sapiens; assay: Displacement of [3H]PK11195 from human recombinant peripheral benzodiazepine receptor at 10 uM incubated for 15 mins by scintillation counting method
In short: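 Single-concentration screen at 10 µM in a panel of 119 enzyme and receptor targets under standard conditions; >50% inhibition of radioligand binding counted as a hit.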

[11] = biological target: T2, Lysyl oxidase homolog 2 (Homo sapiens); assay: Inhibition of recombinant human LOXL2 assessed as inhibition of collagen cross linking compound replenishment for 5 days and measured on day 7 by UPLC-ESI-MS/MS analysis
[12] = biological target: T2, Lysyl oxidase homolog 2 (Homo sapiens); assay: Substrate competitive inhibition of recombinant human C-terminal His-tagged […] (1-774 residues) expressed in mouse myeloma cells using different concentrations of putrescine as substrate preincubated with enzyme for 30 mins followed by substrate addition and measured every 2.5 mins for 30 mins by substrate competition based Amplex-Red oxidation assay
In short: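 Recombinant LOXL2 incubated with inhibitor plus a range of putrescine concentrations before the reaction mix was added (120 µM Amplex Red, 1.5 U/mL HRP). Buffer was 1.2 M urea, 50 mM sodium borate, pH 8.2. Fluorescence (ex 565/em 590 nm) read every 2.5 min for 30 min at 37 °C.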

Compound	inhibition [1]	IC50 [2]	inhibition [3]	Activity [4]	Activity [5]	Imax [6]	Kinact [7]	IC50 ratio [8]	inhibition [9]	inhibition [10]	inhibition [11]	inhibition [12]
N#CCCN	Active	2000 nM	inactive	Toxic	Toxic							
Cc1c(-c2cccc(S(=O)(=O)N(C)C)c2)c2cc(C(=O)O)ccc2n1C/C(F)=C/CN						> 80%	0.89 min⁻¹	> 300	Active	> 50%	Dose-dependent effect	Active
